Measured values gathered from unrelated publications.
Lines come from different studies, so protocols differ.
Target: Ephrin type-B receptor 4 (EPHB4, Homo sapiens, UniProt P54760)
Sequence (P54760 16-987, as in one of the studies): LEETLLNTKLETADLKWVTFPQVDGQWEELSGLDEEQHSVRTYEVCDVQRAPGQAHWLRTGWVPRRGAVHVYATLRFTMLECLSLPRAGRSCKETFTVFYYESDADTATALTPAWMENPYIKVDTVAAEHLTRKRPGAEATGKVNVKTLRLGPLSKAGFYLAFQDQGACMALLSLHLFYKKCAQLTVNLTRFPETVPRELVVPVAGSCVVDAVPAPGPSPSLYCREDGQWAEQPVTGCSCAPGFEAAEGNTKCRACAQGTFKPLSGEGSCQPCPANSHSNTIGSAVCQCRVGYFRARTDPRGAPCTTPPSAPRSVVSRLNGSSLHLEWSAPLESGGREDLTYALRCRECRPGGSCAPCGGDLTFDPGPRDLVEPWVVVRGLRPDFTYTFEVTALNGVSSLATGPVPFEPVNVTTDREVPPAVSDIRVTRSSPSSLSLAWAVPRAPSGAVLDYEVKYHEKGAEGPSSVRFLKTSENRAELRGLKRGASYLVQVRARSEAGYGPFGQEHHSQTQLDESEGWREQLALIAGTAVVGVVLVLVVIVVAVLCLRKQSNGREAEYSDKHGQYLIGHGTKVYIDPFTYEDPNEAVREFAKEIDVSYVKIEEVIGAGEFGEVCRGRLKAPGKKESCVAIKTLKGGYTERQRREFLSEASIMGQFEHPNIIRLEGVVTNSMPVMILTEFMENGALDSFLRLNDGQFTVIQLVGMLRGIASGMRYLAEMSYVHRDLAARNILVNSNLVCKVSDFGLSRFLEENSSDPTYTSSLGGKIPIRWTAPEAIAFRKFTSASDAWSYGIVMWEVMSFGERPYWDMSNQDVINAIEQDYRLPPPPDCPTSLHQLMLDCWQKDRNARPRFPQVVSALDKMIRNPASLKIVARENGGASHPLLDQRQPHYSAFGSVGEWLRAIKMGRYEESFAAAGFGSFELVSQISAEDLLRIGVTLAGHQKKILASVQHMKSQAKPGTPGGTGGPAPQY

The remaining binding of `CCOC(=O)c1cc2cc(-c3cc(C(=O)NCc4ccc(C(=O)O)cc4)nn3C)ccc2[nH]1` is reported as 99% (cell-free assay; competition with immobilised ligand; 0.1 µM).
With `FC(F)(F)Oc1cccc(-c2cnc3ccc(-c4ccncc4)nn23)c1` the remaining binding was 87% (cell-free assay; competition with immobilised ligand; 5 µM).
`c1cncc(-c2cccc(Nc3nccc(NC4CCCCC4)n3)c2)c1` gave a remaining binding of 89% (binding; competition with immobilised ligand; 10 µM).
For `COc1ncc2cc3ccccc3nc2c1C#N`, the remaining binding was 100% (cell-free assay; competition with immobilised ligand; 5 µM).
`N[C@@H]1CCN(c2nccc(-c3cnn4ncccc34)n2)C1` gave a remaining binding of 100% (binding; 1 µM).
The remaining binding of `Cc1cnc(Nc2ccc(C(=O)N3CCC(N4CCCC4)CC3)cc2)nc1-c1cc2ccccc2s1` is reported as 27% (binding; competition with immobilised ligand; 1 µM).
`COc1cnc(Nc2cccc(S(N)(=O)=O)c2)nc1N1CCN(c2ccccc2)C(=O)C1` gave a remaining binding of 100% (binding; competition with immobilised ligand; 1 µM).
`O=C(NCC1CCOCC1)c1n[nH]cc1NC(=O)c1c(F)cccc1F` gave a remaining binding of 100% (binding; competition with immobilised ligand; 1 µM).
`Cc1cc(C)c(-n2ccn3nc(-c4cccnc4)cc23)cc1NC(=O)c1cc(C#N)cc(S(F)(F)(F)(F)F)c1` gave a remaining binding of 99.6% (cell-free assay; competition with immobilised ligand; 0.1 µM).
`O=C(NCCCN1CCOCC1)c1ccc(Nc2ncc(Cl)c(-c3ccc(Cl)s3)n2)cc1` gave a remaining binding of 91% (binding; competition with immobilised ligand; 1 µM).
`CN(c1nccc(-c2cnn3ncccc23)n1)C1CC1` gave a remaining binding of 100% (binding; 1 µM).
`Nc1ncc2c(n1)-c1c([nH]c3ccc(C#CC4CC4)cc13)CCCC2` has a remaining binding of 100% (binding; competition with immobilised ligand; 1 µM).
With `Cc1cnn2ncc(-c3ccnc(N(C)C)n3)c2c1` the remaining binding was 94% (binding; 1 µM).
`Cn1cc(Cl)c2c(Oc3c(F)cc(Nc4cc(Cl)nc(N)n4)cc3F)ccnc21` has a remaining binding of 100% (cell-free assay; competition with immobilised ligand; 0.1 µM).
`CN(CCCC(F)(F)F)c1nccc(-c2cnn3ncccc23)n1` has a remaining binding of 93% (binding; 1 µM).
The remaining binding of `C[C@@H]1CN(c2cc(-c3n[nH]c4ccc(OC5(C)CC5)cc34)ncn2)C[C@H](C)O1` is reported as 79% (cell-free assay; competition with immobilised ligand; 0.1 µM).
The remaining binding of `CN(C)c1nccc(-c2cnn3ncccc23)n1` is reported as 100% (binding; 1 µM).
`CN(C)C(=O)Cn1cc(-c2nc(C3(c4ccc(-c5cnc(N)nc5)cc4)CC3)no2)cn1` gave a remaining binding of 100% (cell-free assay; competition with immobilised ligand; 1 µM).
The remaining binding of `O=C(c1ccc(Nc2ncc(Cl)c(-c3cc4ccccc4s3)n2)cc1)N1CCC(N2CCCC2)CC1` is reported as 65% (binding; competition with immobilised ligand; 1 µM).
For `C[C@H](c1ccc(F)cc1)N(Cc1cccc(C(=O)O)c1)C(=O)c1cnc2ccccc2c1`, the remaining binding was 100% (cell-free assay; competition with immobilised ligand; 1 µM).
With `C[C@H]1CCN(c2nccc(-c3cnn4ncccc34)n2)C1` the remaining binding was 100% (binding; 1 µM).
